Measurements taken from ChEMBL document CHEMBL1147968, “Novel lbeta-methylcarbapenems having cyclic sulfonamide moieties: synthesis and evaluation of in vitro antibacterial activity” (2007).
Values after ≈ are worked out from the molar mass of the structure shown.

Experiments:
Serratia marcescens [1] = assay: Antibacterial activity against Serratia marcescens 370 after 18 to 24 hrs by agar dilution method; assay type: functional
How it was run: (§1)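 MICs were determined by agar dilution on test agar. An overnight tryptosoy broth culture was diluted in the same broth to about 10⁶ cells/mL and spotted with an inoculating device onto agar containing serial twofold dilutions of compound. Plates were incubated at 37 °C for 18–20 h, and the MIC was the lowest concentration with no visible growth.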

Bacillus subtilis = assay: Antibacterial activity against Bacillus subtilis ATCC 6633 after 18 to 24 hrs by agar dilution method; assay type: functional; how it was run: as §1
Pseudomonas aeruginosa [2] = assay: Antibacterial activity against Pseudomonas aeruginosa 77/2 after 18 to 24 hrs by agar dilution method; assay type: functional; how it was run: as §1
Staphylococcus aureus [3] = assay: Antibacterial activity against Staphylococcus aureus 1218 after 18 to 24 hrs by agar dilution method; assay type: functional; how it was run: as §1
Citrobacter freundii = assay: Antibacterial activity against Citrobacter freundii 323 after 18 to 24 hrs by agar dilution method; assay type: functional; how it was run: as §1
Acinetobacter baumannii = assay: Antibacterial activity against Acinetobacter baumannii 2289 after 18 to 24 hrs by agar dilution method; assay type: functional; how it was run: as §1
Salmonella = assay: Antibacterial activity against Salmonella orion after 18 to 24 hrs by agar dilution method; assay type: functional; how it was run: as §1
Streptococcus agalactiae [4] = assay: Antibacterial activity against Streptococcus agalactiae 32 after 18 to 24 hrs by agar dilution method; assay type: functional; how it was run: as §1
Escherichia coli [5] = assay: Antibacterial activity against Escherichia coli 1507 after 18 to 24 hrs by agar dilution method; assay type: functional; how it was run: as §1
Micrococcus luteus = assay: Antibacterial activity against Micrococcus luteus ATCC 9341 after 18 to 24 hrs by agar dilution method; assay type: functional; how it was run: as §1
Pseudomonas aeruginosa [6] = assay: Antibacterial activity against Pseudomonas aeruginosa 110/2 after 18 to 24 hrs by agar dilution method; assay type: functional; how it was run: as §1
Staphylococcus aureus [7] = assay: Antibacterial activity against Staphylococcus aureus 209P after 18 to 24 hrs by agar dilution method; assay type: functional; how it was run: as §1
Enterobacter cloacae [8] = assay: Antibacterial activity against Enterobacter cloacae after 18 to 24 hrs by agar dilution method; assay type: functional; how it was run: as §1
Klebsiella pneumoniae [9] = assay: Antibacterial activity against Klebsiella pneumoniae 523 after 18 to 24 hrs by agar dilution method; assay type: functional; how it was run: as §1
Burkholderia cepacia = assay: Antibacterial activity against Pseudomonas cepacia after 18 to 24 hrs by agar dilution method; assay type: functional; how it was run: as §1
Pseudomonas aeruginosa [10] = assay: Antibacterial activity against Pseudomonas aeruginosa 5455 after 18 to 24 hrs by agar dilution method; assay type: functional; how it was run: as §1
Providencia rettgeri [11] = assay: Antibacterial activity against Proteus rettgeri 936 after 18 to 24 hrs by agar dilution method; assay type: functional; how it was run: as §1
Salmonella typhimurium = assay: Antibacterial activity against Salmonella Typhimurium after 18 to 24 hrs by agar dilution method; assay type: functional, Salmonella enterica subsp. enterica serovar Typhimurium; settings: Salmonella enterica; how it was run: as §1
Proteus mirabilis [12] = assay: Antibacterial activity against Proteus mirabilis 112/3 after 18 to 24 hrs by agar dilution method; assay type: functional; how it was run: as §1
Escherichia coli [13] = assay: Antibacterial activity against Escherichia coli 086 after 18 to 24 hrs by agar dilution method; assay type: functional; how it was run: as §1
Pseudomonas aeruginosa [14] = assay: Antibacterial activity against Pseudomonas aeruginosa 9027 after 18 to 24 hrs by agar dilution method; assay type: functional; how it was run: as §1
Serratia marcescens [15] = assay: Antibacterial activity against Serratia marcescens 6093 after 18 to 24 hrs by agar dilution method; assay type: functional; how it was run: as §1
Escherichia coli [16] = assay: Antibacterial activity against Escherichia coli 0114 after 18 to 24 hrs by agar dilution method; assay type: functional; how it was run: as §1
Proteus vulgaris = assay: Antibacterial activity against Proteus vulgaris 868 after 18 to 24 hrs by agar dilution method; assay type: functional; how it was run: as §1
[17] = Antibacterial activity against Salmonella give after 18 to 24 hrs by agar dilution method; assay type: functional, Salmonella enterica subsp. enterica serovar Give; settings: Salmonella enterica; how it was run: as §1
Staphylococcus aureus [18] = assay: Antibacterial activity against Staphylococcus aureus giorgio after 18 to 24 hrs by agar dilution method; assay type: functional; how it was run: as §1
Pseudomonas aeruginosa [19] = assay: Antibacterial activity against Pseudomonas aeruginosa 880/2 after 18 to 24 hrs by agar dilution method; assay type: functional; how it was run: as §1
Escherichia coli [20] = assay: Antibacterial activity against Escherichia coli 04 after 18 to 24 hrs by agar dilution method; assay type: functional; how it was run: as §1
Enterobacter cloacae [21] = assay: Antibacterial activity against Enterobacter cloacae 34 after 18 to 24 hrs by agar dilution method; assay type: functional; how it was run: as §1
Salmonella paratyphi = assay: Antibacterial activity against Salmonella paratyphi A after 18 to 24 hrs by agar dilution method; assay type: functional, Salmonella enterica subsp. enterica serovar Paratyphi A; settings: Salmonella enterica
How it was run: (§2)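 Agar dilution on test agar with serial twofold dilutions of compound. Overnight tryptosoy broth cultures diluted in the same broth to about 10⁶ cells/mL, then applied with an inoculating device. Plates incubated at 37 °C for 18–20 h.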

Serratia marcescens [22] = assay: Antibacterial activity against Serratia marcescens 14273 after 18 to 24 hrs by agar dilution method; assay type: functional; how it was run: as §1
Streptococcus pneumoniae = assay: Antibacterial activity against Streptococcus pneumoniae 0025 after 18 to 24 hrs by agar dilution method; assay type: functional; how it was run: as §1
[23] = tested on: Corynebacterium diphtheriae; assay: Antibacterial activity against Corynebacterium diphtheriae after 18 to 24 hrs by agar dilution method; assay type: functional; how it was run: as §1
Providencia rettgeri [24] = assay: Antibacterial activity against Proteus rettgeri 937 after 18 to 24 hrs by agar dilution method; assay type: functional; how it was run: as §1
Staphylococcus aureus [25] = assay: Antibacterial activity against Staphylococcus aureus 503 after 18 to 24 hrs by agar dilution method; assay type: functional; how it was run: as §1
Serratia marcescens [26] = assay: Antibacterial activity against Serratia marcescens 3349 after 18 to 24 hrs by agar dilution method; assay type: functional; how it was run: as §1
Enterobacter cloacae [27] = assay: Antibacterial activity against Enterobacter cloacae 417 after 18 to 24 hrs by agar dilution method; assay type: functional; how it was run: as §1
Streptococcus agalactiae [28] = assay: Antibacterial activity against Streptococcus agalactiae B after 18 to 24 hrs by agar dilution method; assay type: functional; how it was run: as §1
[29] = Antibacterial activity against Salmonella oranienburg after 18 to 24 hrs by agar dilution method; assay type: functional, Salmonella enterica subsp. enterica serovar Oranienburg; settings: Salmonella enterica; how it was run: as §1
Pasteurella multocida = assay: Antibacterial activity against Pasteurella multocida after 18 to 24 hrs by agar dilution method; assay type: functional; how it was run: as §1
Escherichia coli [30] = assay: Antibacterial activity against Escherichia coli 0126 after 18 to 24 hrs by agar dilution method; assay type: functional; how it was run: as §1
Streptococcus pyogenes = assay: Antibacterial activity against Streptococcus pyogenes 9889 after 18 to 24 hrs by agar dilution method; assay type: functional
How it was run: (§3)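 Agar dilution on test agar holding serial twofold dilutions of compound. Overnight tryptosoy broth cultures were diluted in the same broth to about 10⁶ cells/mL and spotted with an inoculating device. Plates were incubated at 37 °C for 18–20 h.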

Haemophilus influenzae = assay: Antibacterial activity against Haemophilus influenzae 1210 after 18 to 24 hrs by agar dilution method; assay type: functional; how it was run: as §1
Enterococcus faecium = assay: Antibacterial activity against Streptococcus faecium 77A after 18 to 24 hrs by agar dilution method; assay type: functional; how it was run: as §1
Proteus mirabilis [31] = assay: Antibacterial activity against Proteus mirabilis 174/3 after 18 to 24 hrs by agar dilution method; assay type: functional; how it was run: as §1
Klebsiella pneumoniae [32] = assay: Antibacterial activity against Klebsiella pneumoniae 477 after 18 to 24 hrs by agar dilution method; assay type: functional; how it was run: as §1
Escherichia coli [33] = assay: Antibacterial activity against Escherichia coli TEM after 18 to 24 hrs by agar dilution method; assay type: functional; how it was run: as §1
Enterococcus faecalis = assay: Antibacterial activity against Enterococcus faecalis 2347 after 18 to 24 hrs by agar dilution method; assay type: functional; how it was run: as §1
Escherichia coli [34] = assay: Antibacterial activity against Escherichia coli V6311/65 after 18 to 24 hrs by agar dilution method; assay type: functional; how it was run: as §1
Priestia megaterium = assay: Antibacterial activity against Bacillus megaterium after 18 to 24 hrs by agar dilution method; assay type: functional; how it was run: as §1
Salmonella typhi = assay: Antibacterial activity against Salmonella typhi after 18 to 24 hrs by agar dilution method; assay type: functional, Salmonella enterica subsp. enterica serovar Typhi; settings: Salmonella enterica; how it was run: as §2
Enterococcus durans = assay: Antibacterial activity against Streptococcus durans D after 18 to 24 hrs by agar dilution method; assay type: functional; how it was run: as §1
Trueperella pyogenes = assay: Antibacterial activity against Corynebacterium pyogenes after 18 to 24 hrs by agar dilution method; assay type: functional; how it was run: as §1
Staphylococcus = assay: Antibacterial activity against coagulase negative Staphylococcus after 18 to 24 hrs by agar dilution method; assay type: functional; how it was run: as §3

C[C@@H](O)[C@H]1C(=O)N2C(C(=O)O)=C(SCCNC=N)C[C@H]12 [IMIPENEM ANHYDROUS]
MIC (Serratia marcescens [1]): 0.2 µg/mL (≈ 0.668 µM) | MIC (Bacillus subtilis): 0.03 µg/mL (≈ 0.1 µM) | MIC (Pseudomonas aeruginosa [2]): 0.8 µg/mL (≈ 2.67 µM) | MIC (Staphylococcus aureus [3]): 1.56 µg/mL (≈ 5.21 µM) | MIC (Citrobacter freundii): 0.391 µg/mL (≈ 1.31 µM) | MIC (Acinetobacter baumannii): 12.5 µg/mL (≈ 41.8 µM) | MIC (Salmonella): 0.2 µg/mL (≈ 0.668 µM) | MIC (Streptococcus agalactiae [4]): 0.01 µg/mL (≈ 0.0334 µM) | MIC (Escherichia coli [5]): 0.1 µg/mL (≈ 0.334 µM) | MIC (Micrococcus luteus): 0.01 µg/mL (≈ 0.0334 µM) | MIC (Pseudomonas aeruginosa [6]): 0.8 µg/mL (≈ 2.67 µM) | MIC (Staphylococcus aureus [7]): 0.01 µg/mL (≈ 0.0334 µM) | MIC (Enterobacter cloacae [8]): 0.1 µg/mL (≈ 0.334 µM) | MIC (Klebsiella pneumoniae [9]): 0.781 µg/mL (≈ 2.61 µM) | MIC (Burkholderia cepacia): 0.8 µg/mL (≈ 2.67 µM) | MIC (Pseudomonas aeruginosa [10]): 3.12 µg/mL (≈ 10.4 µM) | MIC (Providencia rettgeri [11]): 0.2 µg/mL (≈ 0.668 µM) | MIC (Salmonella typhimurium): 0.4 µg/mL (≈ 1.34 µM) | MIC (Proteus mirabilis [12]): 0.2 µg/mL (≈ 0.668 µM) | MIC (Escherichia coli [13]): 0.1 µg/mL (≈ 0.334 µM) | MIC (Pseudomonas aeruginosa [14]): 0.8 µg/mL (≈ 2.67 µM) | MIC (Serratia marcescens [15]): 0.4 µg/mL (≈ 1.34 µM) | MIC (Escherichia coli [16]): 0.1 µg/mL (≈ 0.334 µM) | MIC (Proteus vulgaris): 0.1 µg/mL (≈ 0.334 µM) | MIC [17]: 0.2 µg/mL (≈ 0.668 µM) | MIC (Staphylococcus aureus [18]): 0.02 µg/mL (≈ 0.0668 µM) | MIC (Pseudomonas aeruginosa [19]): 0.8 µg/mL (≈ 2.67 µM) | MIC (Escherichia coli [20]): 0.195 µg/mL (≈ 0.651 µM) | MIC (Enterobacter cloacae [21]): 0.781 µg/mL (≈ 2.61 µM) | MIC (Salmonella paratyphi): 0.1 µg/mL (≈ 0.334 µM) | MIC (Serratia marcescens [22]): 0.8 µg/mL (≈ 2.67 µM) | MIC (Streptococcus pneumoniae): < 0.01 µg/mL | MIC [23]: < 0.01 µg/mL | MIC (Providencia rettgeri [24]): 0.2 µg/mL (≈ 0.668 µM) | MIC (Staphylococcus aureus [25]): < 0.01 µg/mL | MIC (Serratia marcescens [26]): 0.781 µg/mL (≈ 2.61 µM) | MIC (Enterobacter cloacae [27]): 0.1 µg/mL (≈ 0.334 µM) | MIC (Streptococcus agalactiae [28]): 0.01 µg/mL (≈ 0.0334 µM) | MIC [29]: 0.4 µg/mL (≈ 1.34 µM) | MIC (Pasteurella multocida): < 0.01 µg/mL | MIC (Escherichia coli [30]): 0.1 µg/mL (≈ 0.334 µM) | MIC (Streptococcus pyogenes): < 0.01 µg/mL | MIC (Haemophilus influenzae): 6.25 µg/mL (≈ 20.9 µM) | MIC (Enterococcus faecium): < 0.01 µg/mL | MIC (Proteus mirabilis [31]): 0.1 µg/mL (≈ 0.334 µM) | MIC (Klebsiella pneumoniae [32]): 0.2 µg/mL (≈ 0.668 µM) | MIC (Escherichia coli [33]): 0.2 µg/mL (≈ 0.668 µM) | MIC (Enterococcus faecalis): 1.56 µg/mL (≈ 5.22 µM) | MIC (Escherichia coli [34]): 0.05 µg/mL (≈ 0.167 µM) | MIC (Priestia megaterium): 0.03 µg/mL (≈ 0.1 µM) | MIC (Salmonella typhi): 0.05 µg/mL (≈ 0.167 µM) | MIC (Enterococcus durans): 0.1 µg/mL (≈ 0.334 µM) | MIC (Trueperella pyogenes): 0.01 µg/mL (≈ 0.0334 µM) | MIC (Staphylococcus): 0.025 µg/mL (≈ 0.0835 µM)
